High-throughput results from PubChem.
IDH1 mut inh – blocks human IDH1 R132H reductase activity; diaphorase/resazurin fluorescence, 60 min; inhibition, % at 10 µM; hit rate 0.18% among 70,000; AID 624101; in the data active means inhibition above about 34%; inconclusive means no clear call, values can overlap the other calls; inactive means below about 11%;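 further: 0% = DMSO and 100% = no enzyme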
Target sequence (O75874 whole entry R132H): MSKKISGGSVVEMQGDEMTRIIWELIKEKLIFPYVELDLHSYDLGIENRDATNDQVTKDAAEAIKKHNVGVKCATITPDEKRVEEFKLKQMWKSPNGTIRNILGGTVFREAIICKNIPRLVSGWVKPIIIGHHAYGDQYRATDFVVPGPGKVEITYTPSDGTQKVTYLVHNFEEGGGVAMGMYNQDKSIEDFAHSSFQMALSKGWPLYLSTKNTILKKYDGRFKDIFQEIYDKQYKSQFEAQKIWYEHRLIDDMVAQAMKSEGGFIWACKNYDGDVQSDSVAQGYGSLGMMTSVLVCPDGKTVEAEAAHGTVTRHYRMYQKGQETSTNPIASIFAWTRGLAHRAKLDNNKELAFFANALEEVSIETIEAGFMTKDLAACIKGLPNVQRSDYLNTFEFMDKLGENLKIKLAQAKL
T cruzi growth-1 – T. cruzi proliferation inhibition | T. cruzi beta-gal in NIH3T3, GalScreen luminescence, 90 h | hit rate 5.9% among 77,000 | AID 624255 | inhibition, % at 8.34 µM;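 active means mean inhibition above about 93%, with at least 55% of replicates each passing it, limit read from the data, passing the limit was not always enough; inconclusive means only one of those two conditions holds; inactive means neither condition holds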
Pf Dd2 inh – blocks growth of Plasmodium falciparum Dd2 parasites; activity change, % at 10 µM; hit rate 2.3% among 94,000; P. falciparum Dd2 growth, SYBR Green, 72 h; hits give low values; in the data active means activity change below about -80%; inconclusive means no clear call, values can overlap the other calls
KDM4C inh – blocks human GASC-1 (KDM4C) demethylase activity. hit rate 0.15% among 96,000. inhibition, % at 12.5 µM. GST-KDM4C 2-372, H3K9me3 peptide, LANCE TR-FRET. AID 720574. Q9H3R0;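 active means mean replicate inhibition above about 25%, with at least 55% of replicates also reaching it, limit read from the data, passing the limit was not always enough; inconclusive means only one of those two conditions met; inactive means neither condition met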
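System – N-terminal GST-fused human GASC-1 (KDM4C) fragment, residues 2-372 · Input – enzyme final amount 10 nM · Technique – LANCE TR-FRET, Eu antibody, ULight-streptavidin, EDTA, ex 340 nm, em 618/671 nm · Medium – HEPES buffer, pH 7.5, plus ascorbate · Incubation – enzyme reaction 30 min, then detection 60 min, both room temperature · Reagent – H3K9me3 peptide with Fe(II)/2OG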
T cruzi growth-2 – blocks T. cruzi growth in NIH3T3 host cells. shares compounds with T cruzi growth-1. T. cruzi beta-gal in NIH3T3, GalScreen luminescence, 90 h. inhibition, % at 8.35 µM. hit rate 72% among 5,600. AID 651739;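 active means mean replicate inhibition above about 95% and at least 55% of replicates individually reaching it, limit read from the data; inconclusive means only one of the two criteria is met; inactive means neither criterion is met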
T cruzi growth-3 – blocks T. cruzi growth in NIH3T3 host cells. shares compounds with T cruzi growth-1. inhibition, % at 2.09 µM. hit rate 21% among 5,600. T. cruzi beta-gal in NIH3T3, GalScreen luminescence, 90 h;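 active means mean inhibition above about 95%, with at least 55% of replicates also reaching it, limit read from the data; inconclusive means meets just one of the two conditions; inactive means meets neither condition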;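 further: plate controls were neutral control median for no effect and positive control median for full effect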
3T3 cytotox – kills mouse NIH/3T3 fibroblasts; shares compounds with T cruzi growth-1; cytotoxicity (signal decrease), % at 8.35 µM; NIH/3T3 viability, CellTiter-Glo ATP luminescence, 90 h; hit rate 14% among 5,600;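 active means mean signal decrease across replicates above about 35% based on untreated-well scatter, with enough replicates individually passing, limit read from the data; inconclusive means no rule stated though some were filed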;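 further: 0% = median of neutral control wells and 100% = median of positive control wells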
3T3 cytotox 2 – cytotoxicity in mouse NIH/3T3 fibroblasts; hit rate 56% among 5,600; shares compounds with T cruzi growth-1; NIH/3T3 viability, CellTiter-Glo ATP luminescence, 90 h; inhibition, % at 24.9 µM; AID 651744;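 active means mean loss of cell viability signal at or above a set limit, and enough replicates individually reaching it; inconclusive means meets only the mean limit or only the replicate share; inactive means meets neither condition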;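 further: 0% = median of neutral control wells and 100% = median of positive control wells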
Starred values were filed as active, the others as inactive; u = inconclusive; x = no result shown. Most compounds without a hit are left out; they make up all but 5.8% or so of the library.

SMILES	IDH1 mut inh	T cruzi growth-1	Pf Dd2 inh	KDM4C inh	T cruzi growth-2	T cruzi growth-3	3T3 cytotox	3T3 cytotox 2
O=C(NC[C@H]1[C@H](c2ccccc2)[C@H](CO)N1Cc1ccccn1)C1CCCC1	x	97*	-69	1	48	-19	14	-1
Cc1noc(C)c1S(=O)(=O)N(C)C[C@@H]1OCCCC[C@@H](C)Oc2ccc(NC(=O)Nc3ccc(F)cc3)cc2C(=O)N([C@H](C)CO)C[C@H]1C	1	75	-47	0	x	x	x	x
C[C@@H]1CN([C@@H](C)CO)C(=O)c2cc(NS(=O)(=O)c3ccc(Cl)cc3)ccc2O[C@@H](C)CCCCO[C@H]1CN(C)S(=O)(=O)c1ccccc1	-1	120*	-22	-1	108*	53	11	4
CCCNC(=O)N1CC2(CN(Cc3cccc(OC)c3)C2)c2c([nH]c3cc(OC)ccc23)[C@@H]1CO	x	x	-40	-1	x	x	x	x
COc1ccccc1S(=O)(=O)N(C)C[C@H]1Oc2cc(/C=C/c3ccccc3)ccc2S(=O)(=O)N([C@H](C)CO)C[C@H]1C	-2	122*	-50	-1	102*	104*	43*	51*
C[C@@H]1CCCCO[C@H](CN(C)Cc2ccc(C(F)(F)F)cc2)[C@@H](C)CN([C@@H](C)CO)C(=O)c2cc(NC(=O)Nc3ccc(C(F)(F)F)cc3)ccc2O1	x	83	-65	0	x	x	x	x
C[C@H]1CN([C@@H](C)CO)C(=O)c2cccc(NS(=O)(=O)c3ccc(F)cc3)c2O[C@@H]1CN(C)C(=O)Nc1ccc2c(c1)OCO2	x	45	-43	4	x	x	x	x
C[C@@H]1CCCCO[C@@H](CN(C)S(=O)(=O)c2ccc(Cl)cc2)[C@@H](C)CN([C@H](C)CO)C(=O)c2cc(NC(=O)C3CCCCC3)ccc2O1	x	-11	-79	-2	x	x	x	x
COc1ccc(S(=O)(=O)Nc2ccc3c(c2)C(=O)N([C@H](C)CO)C[C@@H](C)[C@@H](CN(C)S(=O)(=O)c2ccc(F)cc2)OCCCC[C@H](C)O3)cc1	x	95*	-57	0	108*	33	-7	5
N#C[C@@H]1[C@@H](c2ccc(C#CC3CC3)cc2)[C@H](CO)N1C(=O)Cc1ccccn1	x	99*	-57	-2	104*	75	u	1
CN(C)C(=O)c1cccc(-c2ccc([C@H]3[C@H](CO)N4CCCCN(CCC(F)(F)F)C[C@@H]34)cc2)c1	x	105*	-20	0	109*	86	5	25*
CO[C@@H]1CN(C)C(=O)c2ccc(NC(C)=O)cc2OC[C@@H](C)N(C(=O)CN2CCOCC2)C[C@@H]1C	0	-9	35	0	x	x	x	x
O=C(C[C@@H]1C[C@H]2c3cc(NC(=O)Nc4ccccc4F)ccc3O[C@H]2[C@H](CO)O1)NCc1ccc(Oc2ccccc2)cc1	0	106*	-19	0	92	52	22	78*
CC(C)CC#Cc1ccc2c(c1)O[C@@H](CN(C)C(=O)Nc1ccccc1F)[C@@H](C)CN([C@H](C)CO)S2(=O)=O	-1	108*	-78	-2	106*	u	-13	99*
COc1cccc(CN2CC3(CN(CC4CC4)C3)c3c([nH]c4cc(OC)ccc34)[C@@H]2CO)c1	x	x	-58	-1	x	x	x	x
COc1ccc(S(=O)(=O)N(C)C[C@H]2Oc3cc(-c4ccccc4OC)ccc3S(=O)(=O)N([C@H](C)CO)C[C@H]2C)cc1	2	123*	-62	-3	99*	58	21	37*
C[C@H](CO)N1C[C@H](C)[C@@H](CN(C)S(=O)(=O)c2ccc(Cl)cc2)Oc2c(NC(=O)C3CC3)cccc2C1=O	x	20	12	-3	x	x	x	x
N#C[C@H]1[C@@H](c2ccc(C#CC3CCCC3)cc2)[C@H](CO)N1S(=O)(=O)c1ccccc1	x	88	-46	-2	x	x	x	x
O=C(Nc1ccccc1)N1CCCCN2[C@@H](CO)[C@@H](c3ccc(C#Cc4ccccn4)cc3)[C@@H]2C1	x	101*	-30	1	110*	105*	-3	16
CCC(=O)N(C)C[C@H]1Oc2ncc(/C=C/c3ccccc3)cc2C(=O)N([C@H](C)CO)C[C@H]1C	-4	-7	-21	-1	x	x	x	x
CCC(=O)N1CCCCN2[C@@H](CO)[C@@H](c3ccc(C#Cc4ccccc4)cc3)[C@@H]2C1	x	106*	-8	-1	104*	82	24	104*
CNC[C@@H]1Oc2ccc(NC(=O)NC3CCCCC3)cc2CC(=O)N([C@H](C)CO)C[C@H]1C	0	119*	48	0	22	-25	10	-13
CC(C)C#Cc1ccc2c(c1)O[C@H](CN(C)Cc1ccccn1)[C@@H](C)CN([C@H](C)CO)S2(=O)=O	-7	u	-72	x	102*	74	65*	54*
O=C(C1CCCC1)N1CC[C@@H]2[C@H](CO)Nc3ccc(-c4cccc(F)c4)cc3[C@@H]21	x	x	-65	-5	x	x	x	x
COc1ccc(-c2ccc([C@@H]3[C@H](C#N)N(C(=O)c4cccnc4)[C@H]3CO)cc2)cc1	x	17	10	-1	x	x	x	x
SMILES	IDH1 mut inh	T cruzi growth-1	Pf Dd2 inh	KDM4C inh	T cruzi growth-2	T cruzi growth-3	3T3 cytotox	3T3 cytotox 2
COc1cccc(NC(=O)N(C)C[C@H]2Oc3cc(-c4ccccc4F)ccc3S(=O)(=O)N([C@H](C)CO)C[C@@H]2C)c1	0	u	-41	-2	98*	-20	7	u
CNC[C@@H]1Oc2cc(-c3cccnc3)ccc2S(=O)(=O)N([C@@H](C)CO)C[C@H]1C	2	x	-28	0	x	x	x	x
CCCC#Cc1ccc2c(c1)O[C@H](CN(C)Cc1cccnc1)[C@@H](C)CN([C@@H](C)CO)S2(=O)=O	9	128*	-58	0	102*	104*	43*	104*
O=C(Nc1ccccc1F)N1CCCCN2[C@@H](CO)[C@@H](c3ccc(C4=CCCC4)cc3)[C@@H]2C1	x	52	-43	2	x	x	x	x
C[C@H](CO)N1C[C@H](C)[C@@H](CN(C)Cc2cccnc2)Oc2cc(C#CCN(C)C)ccc2S1(=O)=O	0	104*	-49	3	103*	104*	23	21
Cc1noc(C)c1S(=O)(=O)N(C)C[C@H]1OCCCC[C@H](C)Oc2ccc(NC(=O)c3ccccc3)cc2C(=O)N([C@H](C)CO)C[C@H]1C	x	37	-77	-2	x	x	x	x
